Results: ChEMBL document CHEMBL2203168, “Amine linked flavonoid dimers as modulators for P-glycoprotein-based multidrug resistance: structure-activity relationship and mechanism of modulation” (J Med Chem, 2012)

Experiments:
[1] = species: Homo sapiens; test: Inhibition of P-gp-mediated paclitaxel resistance in human LCC6MDR cells assessed as fold decrease in paclitaxel IC50 for cytotoxic activity at 1 uM after 5 days by MTS assay relative to parental cells; format: cell-based
[2] = species: Homo sapiens; test: Inhibition of P-gp-mediated paclitaxel resistance in human LCC6MDR cells assessed as fold decrease in paclitaxel IC50 for cytotoxic activity at 0.5 uM after 5 days by MTS assay relative to parental cells; format: cell-based
[3] = system: MDR; test: Cytotoxicity against human MDA435/LCC6MDR cells expressing MDR after 72 hrs; format: functional, cell-based
Summary of the method: (§1)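 Cells seeded at 1 × 10⁴ per well in supplemented DMEM and given graded doses of dimer for 72 h at 37 °C, 5% CO₂. Survival measured and IC50 derived. N = 1–3 independent experiments, mean ± SEM.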

[4] = Cytotoxicity against human LCC-6 cells after 72 hrs; format: functional, cell-based; settings: LCC-6, 72 h; summary of the method: as §1
[5] = system: L929; test: Cytotoxicity against mouse L929 cells after 72 hrs; format: cell-based; settings: L929, 72 h; summary of the method: as §1

Row | SMILES | Ratio [1] | Ratio [2] | IC50 [3] [µM] | IC50 [4] [µM] | IC50 [5] [µM]
1 | O=c1cc(-c2ccc(OCCOCCN(CCOCCOc3ccc(-c4cc(=O)c5ccccc5o4)cc3)Cc3ccc(F)c(F)c3)cc2)oc2ccccc12 | 109 | 49.3 | 33.6 | 32.5 | 42.2
2 | CC(C)(C)CC(=O)N(CCOCCOc1ccc(-c2cc(=O)c3ccccc3o2)cc1)CCOCCOc1ccc(-c2cc(=O)c3ccccc3o2)cc1 | 72.9 | 18.9 | > 100 | > 100 | > 100
3 | O=c1c(OCc2ccccc2)c(-c2ccc(OCCOCCNCCOCCOc3ccc(-c4oc5ccccc5c(=O)c4OCc4ccccc4)cc3)cc2)oc2ccccc12 | 128 | 54.7 | 4.4 | 4.3 | 4.2
4 | Cc1ccc2oc(-c3ccc(OCCOCCN(CCOCCOc4ccc(-c5cc(=O)c6cc(C)ccc6o5)cc4)C(=O)OC(C)(C)C)cc3)cc(=O)c2c1 | 139 | 9.6 | > 100 | > 100 | > 100
5 | CC(C)(C)OC(=O)N(CCOCCOc1ccc(-c2cc(=O)c3cc(F)ccc3o2)cc1)CCOCCOc1ccc(-c2cc(=O)c3cc(F)ccc3o2)cc1 | 31.9 | 11.3 | > 100 | > 100 | > 100
6 | CC(C)(C)OC(=O)N(CCOCCOc1ccc(-c2oc3ccccc3c(=O)c2OCc2ccccc2)cc1)CCOCCOc1ccc(-c2oc3ccccc3c(=O)c2OCc2ccccc2)cc1 | 1.2 | 1.1 | > 100 | > 100 | –
7 | O=c1cc(-c2ccc(OCCOCCN(CCO)CCOCCOc3ccc(-c4cc(=O)c5ccccc5o4)cc3)cc2)oc2ccccc12 | 32.6 | 5 | 14.8 | 10.7 | 6.9
8 | O=c1cc(-c2ccc(OCCOCCNCCOCCOc3ccc(-c4cc(=O)c5cc(F)ccc5o4)cc3)cc2)oc2ccc(F)cc12 | 109 | 72.9 | 3.3 | 5.3 | 5.7
9 | CN(C)c1cccc2c(S(=O)(=O)N(CCOCCOc3ccc(-c4cc(=O)c5ccccc5o4)cc3)CCOCCOc3ccc(-c4cc(=O)c5ccccc5o4)cc3)cccc12 | 1.3 | 1.4 | > 100 | > 100 | –
10 | O=c1cc(-c2ccc(OCCOCCOCCOCCOc3ccc(-c4cc(=O)c5ccccc5o4)cc3)cc2)oc2ccccc12 | 17.2 | 6.2 | – | – | –
11 | C/C=C/C[C@@H](C)C(=O)[C@H]1C(=O)N[C@@H](C(C)C)C(=O)N(C)CC(=O)N(C)[C@@H](CC(C)C)C(=O)N[C@@H](C(C)C)C(=O)N(C)[C@@H](CC(C)C)C(=O)N[C@@H](C)C(=O)N[C@H](C)C(=O)N(C)[C@@H](CC(C)C)C(=O)N(C)[C@@H](CC(C)C)C(=O)N(C)[C@@H](C(C)C)C(=O)N1C [VALSPODAR] | 85.1 | – | 14.6 | 25.3 | > 100
12 | COc1cc(-c2cc(=O)c3ccccc3o2)ccc1OCCOCCNCCOCCOc1ccc(-c2cc(=O)c3ccccc3o2)cc1OC | 1.1 | 0.8 | 23.8 | 12.8 | –
13 | COc1cccc2oc(-c3ccc(OCCOCCNCCOCCOc4ccc(-c5cc(=O)c6c(OC)cccc6o5)cc4)cc3)cc(=O)c12 | 1.2 | 1.2 | 10.2 | 8.8 | –
14 | C[C@H](N)C(=O)N(CCOCCOc1ccc(-c2cc(=O)c3ccccc3o2)cc1)CCOCCOc1ccc(-c2cc(=O)c3ccccc3o2)cc1 | 0.9 | 1 | 4.6 | 4.4 | –
15 | O=C(O)CCC(=O)N(CCOCCOc1ccc(-c2cc(=O)c3ccccc3o2)cc1)CCOCCOc1ccc(-c2cc(=O)c3ccccc3o2)cc1 | 0.9 | 1.1 | > 100 | 78.4 | –
16 | CC(=O)O[C@H]1C(=O)[C@@]2(C)[C@H]([C@H](OC(=O)c3ccccc3)[C@]3(O)C[C@H](OC(=O)[C@H](O)[C@@H](NC(=O)c4ccccc4)c4ccccc4)C(C)=C1C3(C)C)[C@]1(OC(C)=O)CO[C@@H]1C[C@@H]2O | 1 | – | – | – | –
